Results on 2 compounds are retold here after ChEMBL document CHEMBL4261487, “Small structural changes of the imidazopyridine diacylglycerol acyltransferase 2 (DGAT2) inhibitors produce an improved safety profile” (Medchemcomm, 2017).

Data set [1] relates to Canis familiaris. Put plainly: Unbound Cmax in beagle dog at 3 mg/kg, po qd administered for 1 month. The data set is classed as ADME, organism-based, Canis lupus familiaris. The settings on record: in vivo. The method, boiled down:
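One-month dog toxicity study with once-daily oral dosing. Toxicity groups were 2/sex/dose, and unbound peak exposure was taken from toxicokinetic sampling.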

Data set [2] is described as follows: Apparent intrinsic clearance in rat hepatocytes assessed per million cells. The data set is classed as ADME, cell-based, Hepatocyte.
Data set [3] concerns Canis familiaris. The experiment in a line: Toxicity in telemetered beagle dog assessed as increase in diastolic pressure at 50 mg/kg administered via oral gavage measured during 4 hrs of post dosing. The note with it: in vivo. Format: organism-based, Canis lupus familiaris.
For data set [4], the target named is T1, Diacylglycerol O-acyltransferase 2 (Homo sapiens, UniProt Q96PD7).
T1 sequence (Q96PD7 whole entry): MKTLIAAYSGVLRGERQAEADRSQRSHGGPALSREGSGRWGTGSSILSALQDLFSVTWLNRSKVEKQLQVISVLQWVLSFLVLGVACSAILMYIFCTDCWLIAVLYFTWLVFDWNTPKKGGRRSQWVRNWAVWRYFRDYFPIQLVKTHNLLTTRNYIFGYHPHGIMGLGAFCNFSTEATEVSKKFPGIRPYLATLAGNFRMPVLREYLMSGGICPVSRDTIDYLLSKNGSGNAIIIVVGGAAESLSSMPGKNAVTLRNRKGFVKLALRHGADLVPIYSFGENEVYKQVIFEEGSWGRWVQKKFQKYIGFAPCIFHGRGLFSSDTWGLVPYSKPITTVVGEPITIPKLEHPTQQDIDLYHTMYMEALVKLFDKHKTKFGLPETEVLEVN
Put plainly: Inhibition of human DGAT2. An outline of the steps: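 IC50 against human DGAT2 in an enzymatic assay, reported as the geometric mean of at least three replicates with SEM.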

Data set [5] relates to Canis familiaris. Put plainly: In vivo inhibition of DGAT2 in beagle dog assessed as coverage of in vitro IC50 for dog DGAT2 at 30 mg/kg, po qd administered for 1 month. The data set is classed as functional, Canis lupus familiaris. Also noted: scale not given: the % may be the effect or the level left. An outline of the steps: (§1)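 Beagle dogs, once-daily oral dosing for 14 days or 1 month; systemic exposure with sexes combined; coverage is the average % above dog DGAT2 IC50 at steady state over the 24 h dosing interval.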

Data set [6] relates to Canis familiaris. Put plainly: Toxicity in beagle dog at 3 to 30 mg/kg, po qd administered for 1 month. Format: organism-based, Canis lupus familiaris. The note with it: in vivo.
In data set [7] the target is Cytochrome P450 3A4 (Homo sapiens, UniProt P08684). Put plainly: Drug metabolism in human liver microsomes assessed as fraction of CYP3A4-mediated oxidative metabolism preincubated for 5 mins followed by addition of NADPH regenerating system and measured after 2.5 to 60 mins. The data set is classed as ADME. The method, boiled down:
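Fractions of metabolism attributed to CYP oxidation and UGT glucuronidation were derived from human liver microsomal incubations. For the glucuronidation arm, microsomes were supplemented with the UGT cofactor UDP-glucuronic acid.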
Background: Liver microsomes are vesicles of endoplasmic reticulum, rich in cytochrome P450 enzymes.

Data set [8] deals with Canis familiaris. The experiment in a line: Toxicity in telemetered beagle dog assessed as increase in systolic pressure at 25 mg/kg administered via oral gavage measured during 4 hrs of post dosing. The data set is classed as organism-based, Canis lupus familiaris. The note with it: in vivo.
The test system of data set [9] is Canis familiaris. The experiment in a line: Toxicity in telemetered beagle dog assessed as increase in heart rate at 25 mg/kg administered via oral gavage measured during 4 hrs of post dosing. Format: organism-based, Canis lupus familiaris. The note with it: in vivo.
Data set [10] relates to Canis familiaris. Put plainly: In vivo inhibition of DGAT2 in beagle dog assessed as coverage of in vitro IC50 for dog DGAT2 at 300 mg/kg, po qd administered for 14 days. Format: functional, Canis lupus familiaris. More on the design: scale not given: the % may be the effect or the level left. The method, boiled down: as §1
For data set [11], the system named is Canis familiaris. The experiment in a line: Toxicity in beagle dog assessed as renal tubular regeneration at 300 mg/kg, po qd administered for 14 days. The data set is classed as organism-based, Canis lupus familiaris. The note with it: in vivo, 336 h.
For data set [12], the system named is Rattus norvegicus. Put plainly: Unbound AUC in Wistar Han IGS rat at 500 mg/kg, po qd administered for 14 days. The settings on record: in vivo, 336 h. The data set is classed as ADME, organism-based. The method, boiled down:
(§2)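 Wistar Han rats were dosed orally once daily for 14 days (exploratory, 5/sex/dose) or 1 month (toxicity, 10/sex/dose). Toxicokinetic satellite animals (3–4/sex/dose) were used, and steady-state systemic exposure is given as the mean of male and female values combined.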

Data set [13] deals with Canis familiaris. Put plainly: In vivo inhibition of DGAT2 in beagle dog assessed as coverage of in vitro IC50 for dog DGAT2 at 75 mg/kg, po qd administered for 14 days. The data set is classed as functional, Canis lupus familiaris. More on the design: scale not given: the % may be the effect or the level left. An outline of the steps: as §1
The test system of data set [14] is Canis familiaris. Put plainly: Toxicity in telemetered beagle dog assessed as increase in systolic pressure at 10 mg/kg administered via oral gavage measured over 24 hrs. Format: organism-based, Canis lupus familiaris. The note with it: in vivo.
The subject of data set [15] is Canis familiaris. Put plainly: Unbound AUC in beagle dog at 50 mg/kg, po qd administered for 1 month. The data set is classed as ADME, organism-based, Canis lupus familiaris. The settings on record: in vivo. An outline of the steps:
(§3)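 Beagle dogs were dosed orally once daily in a 14-day exploratory study or 1-month toxicity studies. Steady-state systemic exposure over the 24 h dosing interval is reported as the mean of male and female values combined.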

In data set [16] the test system is Rattus norvegicus. Put plainly: Unbound AUC in Wistar Han IGS rat at 60 mg/kg, po qd administered for 1 month. The data set is classed as ADME, organism-based. The settings on record: in vivo. An outline of the steps:
as §2

Data set [17] concerns Canis familiaris. Put plainly: Toxicity in telemetered beagle dog assessed as multiple bouts of emesis at 75 mg/kg administered via oral gavage measured within 4 hrs of dosing. Format: organism-based, Canis lupus familiaris. The settings on record: in vivo.
Data set [18] has as its system Canis familiaris. Put plainly: In vivo inhibition of DGAT2 in beagle dog assessed as coverage of in vitro IC50 for dog DGAT2 at 100 to 150 mg/kg, po qd administered for 1 month. Format: functional, Canis lupus familiaris. Also noted: scale not given: the % may be the effect or the level left. The method, boiled down:
as §1

The subject of data set [19] is Rattus norvegicus. The experiment in a line: Unbound Cmax in Wistar Han IGS rat at 100 mg/kg, po qd administered for 14 days. Format: ADME, organism-based. The settings on record: in vivo, 336 h. The method, boiled down:
as §2

The test system of data set [20] is Canis familiaris. Put plainly: Toxicity in telemetered beagle dog assessed as foamy salivation at 20 mg/kg, iv administered as single bolus dose over 2 mins. The note with it: in vivo. Format: organism-based, Canis lupus familiaris.
The subject of data set [21] is Rattus norvegicus. Put plainly: Toxicity in Wistar Han IGS rat assessed as foamy macrophage accumulation in lung at 500 mg/kg, po qd administered for 14 days. The data set is classed as organism-based. The note with it: in vivo, 336 h. The method, boiled down: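 Wistar Han rats, daily oral dosing for 14 days (5/sex/dose) or 1 month (10/sex/dose); microscopic findings reported as incidence by sex, plus organ weights.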

In data set [22] the test system is Canis familiaris. The experiment in a line: Toxicity in telemetered beagle dog assessed as increase in diastolic pressure at 75 mg/kg administered via oral gavage measured over 24 hrs. The data set is classed as organism-based, Canis lupus familiaris. The settings on record: in vivo.
The test system of data set [23] is Canis familiaris. Put plainly: Unbound Cmax in beagle dog at 2 mg/kg, po qd administered for 1 month. Format: ADME, organism-based, Canis lupus familiaris. The settings on record: in vivo. The method, boiled down: as §3
Data set [24] relates to Canis familiaris. Put plainly: Unbound AUC in beagle dog at 5 mg/kg, po qd administered for 1 month. The settings on record: in vivo. Format: ADME, organism-based, Canis lupus familiaris. An outline of the steps:
as §3

In data set [25] the test system is Canis familiaris. Put plainly: Toxicity in telemetered beagle dog assessed as increase in systolic pressure at 75 mg/kg administered via oral gavage measured over 24 hrs. The data set is classed as organism-based, Canis lupus familiaris. The settings on record: in vivo.
Data set [26] has as its system Canis familiaris. Put plainly: Unbound Cmax in beagle dog at 50 mg/kg, po qd administered for 1 month. The note with it: in vivo. Format: ADME, organism-based, Canis lupus familiaris. The method, boiled down:
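Beagle dogs were given the compound orally once daily for 1 month in a toxicity study, with 2 dogs per sex per dose group. Plasma exposure was measured at steady state across the 24 h dosing interval.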

Data set [27] has as its system Canis familiaris. Put plainly: Unbound Cmax in beagle dog at 100 to 150 mg/kg, po qd administered for 1 month. Format: ADME, organism-based, Canis lupus familiaris. The settings on record: in vivo. The method, boiled down:
as §3

SMILES strings stand for the structures.

Sequence of Cytochrome P450 3A4 (P08684 whole entry): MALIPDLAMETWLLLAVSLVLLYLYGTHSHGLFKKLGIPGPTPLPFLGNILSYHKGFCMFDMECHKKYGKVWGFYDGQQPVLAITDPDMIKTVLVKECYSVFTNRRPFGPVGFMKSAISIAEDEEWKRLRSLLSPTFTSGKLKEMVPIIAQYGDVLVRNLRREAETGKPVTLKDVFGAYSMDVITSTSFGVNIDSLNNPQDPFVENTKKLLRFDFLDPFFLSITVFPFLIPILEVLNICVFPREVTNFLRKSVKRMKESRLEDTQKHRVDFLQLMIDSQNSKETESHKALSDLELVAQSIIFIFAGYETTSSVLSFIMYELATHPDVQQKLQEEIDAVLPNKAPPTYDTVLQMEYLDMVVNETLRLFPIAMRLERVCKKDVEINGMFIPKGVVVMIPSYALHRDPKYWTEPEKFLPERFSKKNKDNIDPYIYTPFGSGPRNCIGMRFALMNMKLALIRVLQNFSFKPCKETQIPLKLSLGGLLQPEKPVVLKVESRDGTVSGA

In data set [1], `C[C@@H](c1nc2ccc(N3CCC[C@@H](C(=O)N4CCCC4)C3)nc2[nH]1)n1cc(Cl)cn1` showed a fCmax of 454 nM. Also, the “CLH(app)” value in data set [2] turned out to be 12.7 µL/min. For the same compound, the Activity in data set [3] is 6 mmHg; in data set [5] it was 96%; in [6] it was “Non-Toxic”; in [8], 6 mmHg; in [9], 10 bpm. This compound had an IC50 in [4] of 20 nM. In addition, in data set [7], the Ratio came to 0.61.

As for `CS(=O)(=O)O.O=C([C@@H]1CCCN(c2ccc3nc(C4(n5cc(Cl)cn5)CC4)[nH]c3n2)C1)N1CCCC1`, the Activity is reported as above 99% in data set [10]; “Toxic” in data set [11]; 99% in data set [13]; 3 mmHg in data set [14]; “Toxic” in data set [17]; above 99% in data set [18]. The Activity entry in data set [20] is “Non-Toxic”; in [21], “Toxic”; in [22] it was 6 mmHg; in data set [25], 5 mmHg. In addition, the fAUC is 88300 ng·h/mL in [12], 57500 ng·h/mL in data set [15], 22600 ng·h/mL in data set [16] and 1120 ng·h/mL in data set [24]. Further, the fCmax in [19] worked out at 4.65 µM; in data set [23], 305 nM; in [26] it was 12.7 µM; in data set [27] it was 16.3 µM.

As a reminder, the IC50 is the concentration at which inhibition is half-maximal.
